Type in all cases: functional, cell-based
The target in test [1] is T1, Parathyroid hormone/parathyroid hormone-related peptide receptor (Homo sapiens, UniProt Q03431).
T1 sequence (Q03431 whole entry): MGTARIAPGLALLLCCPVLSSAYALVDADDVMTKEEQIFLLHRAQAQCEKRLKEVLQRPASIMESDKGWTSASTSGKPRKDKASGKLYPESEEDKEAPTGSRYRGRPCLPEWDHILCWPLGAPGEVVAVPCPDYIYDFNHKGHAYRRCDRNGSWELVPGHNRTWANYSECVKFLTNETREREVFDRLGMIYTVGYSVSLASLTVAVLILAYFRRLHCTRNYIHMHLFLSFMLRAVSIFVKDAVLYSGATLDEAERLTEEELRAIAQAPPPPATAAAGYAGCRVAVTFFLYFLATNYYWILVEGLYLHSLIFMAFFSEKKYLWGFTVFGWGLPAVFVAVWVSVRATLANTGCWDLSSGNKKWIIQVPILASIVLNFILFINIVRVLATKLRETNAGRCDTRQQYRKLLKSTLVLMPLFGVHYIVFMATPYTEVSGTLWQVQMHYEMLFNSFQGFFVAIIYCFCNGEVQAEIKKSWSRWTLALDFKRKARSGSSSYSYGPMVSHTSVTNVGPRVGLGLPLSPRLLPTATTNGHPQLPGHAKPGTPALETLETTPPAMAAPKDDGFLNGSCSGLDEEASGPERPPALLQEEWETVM
As to the kind of experiment: Agonist activity at human PTH1 receptor expressed in human GP2.3 cells assessed as induction of cAMP after 12 to 20 mins by luciferase reporter gene assay. In general terms: A reporter such as luciferase makes a cellular process visible.

Test [2] addresses T2, Parathyroid hormone/parathyroid hormone-related peptide receptor (Homo sapiens) (UniProt Q03431).
T2 sequence (whole entry): T1 sequence (Q03431 whole entry)
As to the kind of experiment: Agonist activity at human PTH1 receptor expressed in human GP2.3 cells assessed as induction of cAMP after 12 to 20 mins by luciferase reporter gene assay relative to PTH(1 to 34 residues)-NH2.

The target of test [3] is T2, Parathyroid hormone/parathyroid hormone-related peptide receptor (Homo sapiens). As to the kind of experiment: Agonist activity at extracellular domain truncate human PTH1 receptor expressed in GD5 cells assessed as induction of cAMP after 12 to 20 mins by luciferase reporter gene assay. An outline of the steps: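 HEK293-derived lines stably expressing Glosensor cAMP reporter plus full-length human PTHR1 (GP2.3) or ECD-truncated PTHR1 (GD5). Confluent monolayers preincubated at room temperature in CO2-independent medium with 0.5 mM D-luciferin until baseline stable (30 min), then varied agonist concentrations added. Maximal luminescence (12−20 min) used for sigmoidal variable-slope fits.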

Drawing on ChEMBL document CHEMBL4024754, “Development of Potent, Protease-Resistant Agonists of the Parathyroid Hormone Receptor with Broad β Residue Distribution” (J Med Chem, 2017), this text covers EC50, fold change (FC) and Activity for 7 compounds.

Active and inactive are the calls of the source. No cut-off for these calls is given here.

As a reminder, the EC50 is the concentration that produces a half-maximal response. For `CC[C@H](C)[C@H](NC(=O)[C@H](CCC(=O)O)NC(=O)[C@H](CO)NC(=O)[C@H]1CCC[C@@H]1NC(=O)[C@@H](N)CO)C(=O)N[C@@H](CCC(N)=O)C(=O)N[C@@H](CC(C)C)C(=O)N[C@@H](CCSC)C(=O)N[C@@H](Cc1cnc[nH]1)C(=O)N[C@@H](CC(N)=O)C(=O)N[C@@H](CC(C)C)C(=O)NCC(=O)N[C@@H](CCCCN)C(=O)N[C@@H](Cc1cnc[nH]1)C(=O)N[C@@H](CC(C)C)C(=O)N[C@@H](CC(N)=O)C(=O)N[C@@H](CO)C(=O)N[C@@H](CCSC)C(=O)N[C@@H](CCC(=O)O)C(=O)N[C@@H](CCCNC(=N)N)C(=O)N[C@H](C(=O)N[C@@H](CCC(=O)O)C(=O)N[C@@H](Cc1c[nH]c2ccccc12)C(=O)N[C@@H](CC(C)C)C(=O)N[C@@H](CCCNC(=N)N)C(=O)N[C@@H](CCCCN)C(=O)N[C@@H](CCCCN)C(=O)N[C@@H](CC(C)C)C(=O)N[C@@H](CCC(N)=O)C(=O)N[C@@H](CC(=O)O)C(=O)N[C@H](C(=O)N[C@@H](Cc1cnc[nH]1)C(=O)N[C@@H](CC(N)=O)C(=O)N[C@@H](Cc1ccccc1)C(N)=O)C(C)C)C(C)C`, the 50% effective concentration (EC50) in test [1] (read-out: EC50) stood at 0.27 nM. The fold change (FC) in test [2] is 3. Further, the result in test [3] was Active.

Regarding `CC[C@H](C)[C@H](NC(=O)[C@H](CCC(=O)O)NC(=O)[C@H](CO)NC(=O)[C@@H](NC(=O)[C@@H](N)CO)C(C)C)C(=O)N[C@@H](CCC(N)=O)C(=O)N[C@H]1CCC[C@@H]1C(=O)N[C@@H](CCSC)C(=O)N[C@@H](Cc1cnc[nH]1)C(=O)N[C@@H](CC(N)=O)C(=O)N[C@@H](CC(C)C)C(=O)NCC(=O)N[C@@H](CCCCN)C(=O)N[C@@H](Cc1cnc[nH]1)C(=O)N[C@@H](CC(C)C)C(=O)N[C@@H](CC(N)=O)C(=O)N[C@@H](CO)C(=O)N[C@@H](CCSC)C(=O)N[C@@H](CCC(=O)O)C(=O)N[C@@H](CCCNC(=N)N)C(=O)N[C@H](C(=O)N[C@@H](CCC(=O)O)C(=O)N[C@@H](Cc1c[nH]c2ccccc12)C(=O)N[C@@H](CC(C)C)C(=O)N[C@@H](CCCNC(=N)N)C(=O)N[C@@H](CCCCN)C(=O)N[C@@H](CCCCN)C(=O)N[C@@H](CC(C)C)C(=O)N[C@@H](CCC(N)=O)C(=O)N[C@@H](CC(=O)O)C(=O)N[C@H](C(=O)N[C@@H](Cc1cnc[nH]1)C(=O)N[C@@H](CC(N)=O)C(=O)N[C@@H](Cc1ccccc1)C(N)=O)C(C)C)C(C)C`, the EC50 in test [1] (read-out: EC50) was 0.12 nM. The fold change (FC) in test [2] came to 1.3. The result in test [3] was Active.

Consider `CC[C@H](C)[C@H](NC(=O)[C@H](CCC(=O)O)NC(=O)[C@H]1CCC[C@@H]1NC(=O)[C@@H](NC(=O)[C@@H](N)CO)C(C)C)C(=O)N[C@@H](CCC(N)=O)C(=O)N[C@@H](CC(C)C)C(=O)N[C@@H](CCSC)C(=O)N[C@@H](Cc1cnc[nH]1)C(=O)N[C@@H](CC(N)=O)C(=O)N[C@@H](CC(C)C)C(=O)NCC(=O)N[C@@H](CCCCN)C(=O)N[C@@H](Cc1cnc[nH]1)C(=O)N[C@@H](CC(C)C)C(=O)N[C@@H](CC(N)=O)C(=O)N[C@@H](CO)C(=O)N[C@@H](CCSC)C(=O)N[C@@H](CCC(=O)O)C(=O)N[C@@H](CCCNC(=N)N)C(=O)N[C@H](C(=O)N[C@@H](CCC(=O)O)C(=O)N[C@@H](Cc1c[nH]c2ccccc12)C(=O)N[C@@H](CC(C)C)C(=O)N[C@@H](CCCNC(=N)N)C(=O)N[C@@H](CCCCN)C(=O)N[C@@H](CCCCN)C(=O)N[C@@H](CC(C)C)C(=O)N[C@@H](CCC(N)=O)C(=O)N[C@@H](CC(=O)O)C(=O)N[C@H](C(=O)N[C@@H](Cc1cnc[nH]1)C(=O)N[C@@H](CC(N)=O)C(=O)N[C@@H](Cc1ccccc1)C(N)=O)C(C)C)C(C)C`, for which the EC50 in test [1] (read-out: EC50) stood at 11.5 nM. For the same compound, the fold change (FC) in test [2] was determined as 126. For the same compound, the outcome in test [3] was Active.

Take `CC[C@H](C)[C@H](NC(=O)[C@H]1CCC[C@@H]1NC(=O)[C@H](CO)NC(=O)[C@@H](NC(=O)[C@@H](N)CO)C(C)C)C(=O)N[C@@H](CCC(N)=O)C(=O)N[C@@H](CC(C)C)C(=O)N[C@@H](CCSC)C(=O)N[C@@H](Cc1cnc[nH]1)C(=O)N[C@@H](CC(N)=O)C(=O)N[C@@H](CC(C)C)C(=O)NCC(=O)N[C@@H](CCCCN)C(=O)N[C@@H](Cc1cnc[nH]1)C(=O)N[C@@H](CC(C)C)C(=O)N[C@@H](CC(N)=O)C(=O)N[C@@H](CO)C(=O)N[C@@H](CCSC)C(=O)N[C@@H](CCC(=O)O)C(=O)N[C@@H](CCCNC(=N)N)C(=O)N[C@H](C(=O)N[C@@H](CCC(=O)O)C(=O)N[C@@H](Cc1c[nH]c2ccccc12)C(=O)N[C@@H](CC(C)C)C(=O)N[C@@H](CCCNC(=N)N)C(=O)N[C@@H](CCCCN)C(=O)N[C@@H](CCCCN)C(=O)N[C@@H](CC(C)C)C(=O)N[C@@H](CCC(N)=O)C(=O)N[C@@H](CC(=O)O)C(=O)N[C@H](C(=O)N[C@@H](Cc1cnc[nH]1)C(=O)N[C@@H](CC(N)=O)C(=O)N[C@@H](Cc1ccccc1)C(N)=O)C(C)C)C(C)C`: the EC50 result in test [1] is “Not Active”. Also, the result in test [3] was Active.

With `CSCC[C@H](NC(=O)[C@H](CO)NC(=O)[C@H](CC(N)=O)NC(=O)[C@H](CC(C)C)NC(=O)[C@H](Cc1cnc[nH]1)NC(=O)[C@H](CCCCN)NC(=O)CNC(=O)[C@H](CC(C)C)NC(=O)[C@H](CC(N)=O)NC(=O)[C@H](Cc1cnc[nH]1)NC(=O)[C@H](CCSC)NC(=O)[C@H](CC(C)C)NC(=O)[C@H](CCC(N)=O)NC(=O)[C@H]1CCC[C@@H]1NC(=O)[C@H](CCC(=O)O)NC(=O)[C@H](CO)NC(=O)[C@@H](NC(=O)[C@@H](N)CO)C(C)C)C(=O)N[C@@H](CCC(=O)O)C(=O)N[C@@H](CCCNC(=N)N)C(=O)N[C@H](C(=O)N[C@@H](CCC(=O)O)C(=O)N[C@@H](Cc1c[nH]c2ccccc12)C(=O)N[C@@H](CC(C)C)C(=O)N[C@@H](CCCNC(=N)N)C(=O)N[C@@H](CCCCN)C(=O)N[C@@H](CCCCN)C(=O)N[C@@H](CC(C)C)C(=O)N[C@@H](CCC(N)=O)C(=O)N[C@@H](CC(=O)O)C(=O)N[C@H](C(=O)N[C@@H](Cc1cnc[nH]1)C(=O)N[C@@H](CC(N)=O)C(=O)N[C@@H](Cc1ccccc1)C(N)=O)C(C)C)C(C)C`, in test [1] (read-out: EC50), the concentration giving a half-maximal response (EC50) was found to be 0.17 nM. Besides, the fold change (FC) in test [2] was found to be 1.9. Further, the result in test [3] was Active.

In the case of `CC[C@H](C)[C@H](NC(=O)[C@H](CCC(=O)O)NC(=O)[C@H](CO)NC(=O)[C@@H](NC(=O)[C@@H](N)CO)C(C)C)C(=O)N[C@@H](CCC(N)=O)C(=O)N[C@@H](CC(C)C)C(=O)N[C@@H](CCSC)C(=O)N[C@H]1CNC[C@@H]1C(=O)N[C@@H](CC(N)=O)C(=O)N[C@@H](CC(C)C)C(=O)NCC(=O)N[C@@H](CCCCN)C(=O)N[C@@H](Cc1cnc[nH]1)C(=O)N[C@@H](CC(C)C)C(=O)N[C@@H](CC(N)=O)C(=O)N[C@@H](CO)C(=O)N[C@@H](CCSC)C(=O)N[C@@H](CCC(=O)O)C(=O)N[C@@H](CCCNC(=N)N)C(=O)N[C@H](C(=O)N[C@@H](CCC(=O)O)C(=O)N[C@@H](Cc1c[nH]c2ccccc12)C(=O)N[C@@H](CC(C)C)C(=O)N[C@@H](CCCNC(=N)N)C(=O)N[C@@H](CCCCN)C(=O)N[C@@H](CCCCN)C(=O)N[C@@H](CC(C)C)C(=O)N[C@@H](CCC(N)=O)C(=O)N[C@@H](CC(=O)O)C(=O)N[C@H](C(=O)N[C@@H](Cc1cnc[nH]1)C(=O)N[C@@H](CC(N)=O)C(=O)N[C@@H](Cc1ccccc1)C(N)=O)C(C)C)C(C)C`, the half-maximal effective concentration (EC50) entry in test [1] was “Not Active”. In test [3], the outcome was Active.

`CC[C@H](C)[C@H](NC(=O)[C@H](CCC(=O)O)NC(=O)[C@H](CO)NC(=O)[C@@H](NC(=O)C[C@@H](N)CO)C(C)C)C(=O)N[C@@H](CCC(N)=O)C(=O)N[C@@H](CC(C)C)C(=O)N[C@@H](CCSC)C(=O)N[C@@H](Cc1cnc[nH]1)C(=O)N[C@@H](CC(N)=O)C(=O)N[C@@H](CC(C)C)C(=O)NCC(=O)N[C@@H](CCCCN)C(=O)N[C@@H](Cc1cnc[nH]1)C(=O)N[C@@H](CC(C)C)C(=O)N[C@@H](CC(N)=O)C(=O)N[C@@H](CO)C(=O)N[C@@H](CCSC)C(=O)N[C@@H](CCC(=O)O)C(=O)N[C@@H](CCCNC(=N)N)C(=O)N[C@H](C(=O)N[C@@H](CCC(=O)O)C(=O)N[C@@H](Cc1c[nH]c2ccccc12)C(=O)N[C@@H](CC(C)C)C(=O)N[C@@H](CCCNC(=N)N)C(=O)N[C@@H](CCCCN)C(=O)N[C@@H](CCCCN)C(=O)N[C@@H](CC(C)C)C(=O)N[C@@H](CCC(N)=O)C(=O)N[C@@H](CC(=O)O)C(=O)N[C@H](C(=O)N[C@@H](Cc1cnc[nH]1)C(=O)N[C@@H](CC(N)=O)C(=O)N[C@@H](Cc1ccccc1)C(N)=O)C(C)C)C(C)C`: the fold change (FC) in test [2] came out at 0.7. For the same compound, the result in test [3] was Active.
